Tn7 DDE FP: disrupts Tn7 cyclic peptide binding to fibrin D-Dimer-E complex. P02675. actives 0.13% (n = 370,000). FP displacement of FITC-Tn7 peptide from fibrin DD(E); 0% = median of compound wells per plate. inhibition, % at 8.3 µM;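 active = inhibition above the mean of compounds falling within the control limits plus 3 SD of them, cut at about 14% in these data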;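 note: 0% = plate median of compound wells and 100% = 10 µM Aha-Tn7 peptide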
Target sequence (P02675 whole entry, looked up): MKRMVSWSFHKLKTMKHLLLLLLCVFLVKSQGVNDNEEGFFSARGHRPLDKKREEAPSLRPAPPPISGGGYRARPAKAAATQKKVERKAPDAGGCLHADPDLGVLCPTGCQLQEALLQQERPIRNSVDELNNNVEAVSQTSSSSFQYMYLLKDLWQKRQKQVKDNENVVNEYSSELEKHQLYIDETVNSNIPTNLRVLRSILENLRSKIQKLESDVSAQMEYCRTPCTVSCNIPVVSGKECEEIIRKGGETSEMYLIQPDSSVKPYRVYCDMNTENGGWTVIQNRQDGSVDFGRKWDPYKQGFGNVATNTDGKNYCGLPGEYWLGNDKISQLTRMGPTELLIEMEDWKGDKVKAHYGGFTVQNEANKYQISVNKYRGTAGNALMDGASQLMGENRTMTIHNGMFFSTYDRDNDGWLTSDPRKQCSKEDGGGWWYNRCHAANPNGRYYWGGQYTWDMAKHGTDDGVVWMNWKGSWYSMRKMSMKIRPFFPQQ
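Assay system: Human clot-derived fibrin DD(E) complex | Buffer or medium: Tris/NaCl/CaCl2 buffer, pH 7.8 | Repeats: One replicate per compound | Benchmarks: Aha-Tn7 high control | Measure: % inhibition scaled between sample-field median and high-control FP | Schedule: 10 min plus 3 h, room temperature | Signal: Fluorescence polarization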
ASAP1 inh: inhibitors of human ASAP1 ArfGAP activity. ASAP1-stimulated ARF1 GTP hydrolysis, GDP FP detection. inhibition, % at 16.5 µM. actives 0.19% (n = 360,000). AID 624377; in the data active = inhibition above about 25%;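 note: 0% = vehicle with enzyme and substrate and 100% = no enzyme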
ARFGAP1 inhibitor: rat ARFGAP1 inhibition; Arfgap1-stimulated ARF1 GTP hydrolysis, GDP FP detection; inhibition, % at 16.5 µM; actives 0.26% (n = 360,000); AID 651572;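 active = inhibition above a per-plate limit, mean inhibition of low control wells plus 3 SD, cut at about 25% in these data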;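 note: 0% = DMSO wells with enzyme and 100% = wells lacking Arfgap1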
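Material – truncated rat Arfgap1 GAP domain · Buffer or medium – HEPES-based buffer, pH 7.5 · Reagent – human ARF1(Δ1-17)-GTP substrate · Dosing – 16.5 µM single point, 1.26% DMSO · Schedule – GTP hydrolysis reaction 2 h at 25 °C · Technique – GDP detection by fluorescence polarization · Benchmarks – No-Arfgap1 wells (100%) versus DMSO full-reaction wells (0%) · Repeats – single replicate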
DDE Tn6 FP inh: inhibitors of Tn6 peptide binding to human fibrin DD(E); Fibrin DD(E) TRITC-Tn6 fluorescence polarization displacement; inhibition, % at 8.3 µM; P02675; actives 0.21% (n = 370,000);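 active = inhibition above a per-campaign cutoff: mean of compounds within control limits plus 3 SD, cut at about 15% in these data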;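 note: 0% = median of all compound wells on the plate and 100% = blocking peptide control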
Tn7 DDE conf: confirmation of inhibitors of Tn7 binding to human fibrin DD(E); actives 5% (n = 460); inhibition, % at 8.3 µM; FP displacement of TRITC-Tn7 peptide from DD(E); 0% set at plate's compound-well median; shares compounds with Tn7 DDE FP;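 active = inhibition above the campaign cutoff, the mean of compounds within control limits plus 3 SD, cut at about 14% in these data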;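 note: 100% = median FP of high control wells holding Aha-Tn7 inhibitor peptide; displacers lower polarization since freed probe rises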
DDE Tn7 FP ctr: counter-screen hit for Tn7 peptide-fibrin DD(E) binding disruption. actives 3% (n = 460). shares compounds with Tn7 DDE FP. inhibition, % at 8.3 µM. TRITC-Tn7 probe displacement, fluorescence polarization;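 active = inhibition above the cutoff, the mean of compounds lying between the control bounds plus 3 SD of those compounds, cut at about 17% in these data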;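 note: 0% = median of compound sample wells and 100% = excess unlabeled Aha-Tn7 peptide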
Active calls of the source: *; nt = not tested or not shown. Hits are enriched below; roughly 0.74% of the tested compounds scored in any of these assays.

SMILES	Tn7 DDE FP	ASAP1 inh	ARFGAP1 inhibitor	DDE Tn6 FP inh	Tn7 DDE conf	DDE Tn7 FP ctr
CCC1(C)NC(=O)N(CC(=O)N2N=C(c3ccccc3)CC2c2ccc(OC)cc2)C1=O (stereo unspecified)	17*	-16	-8	3	-4	-9
C[C@H](O)[C@@H]1CN2CCc3ccc(-c4ccc5c(c4)OCO5)cc3[C@@H]2C[C@@H]1N(C)C(=O)Nc1ccccc1	-1	nt	nt	-5	nt	nt
COC(=O)[C@]12C[C@H](CC(=O)N3CCOCC3)C(=O)N(Cc3ccco3)C1=C[C@H](COCc1ccccc1)O[C@@H]2C	-8	nt	nt	-3	nt	nt
CC(=O)c1nc(N2C(=O)CC(Cc3cc(C)cc(C)c3)C2=O)sc1C (stereo unspecified)	-1	9	0	0	nt	nt
NC(=O)c1ccc(-n2nc(C(F)(F)F)c3c2CCCC3)cc1	5	-6	17	-1	nt	nt
C[C@H]1[C@@H](NC(=O)c2ccc(C(C)(C)C)cc2)CC[C@@]23CCCN2C(=O)CCC[C@@H]13	-2	nt	nt	0	nt	nt
CCCC1CCC2(CC1)CCC2OC(=O)Nc1cccc(C(F)(F)F)c1 (stereo unspecified)	4	nt	nt	1	nt	nt
C[C@@]12CCC=C[C@H]1[C@H](c1ccc(/C=C/c3ccccc3)cc1F)N(Cc1ccccc1)C2=O	16*	8	3	11	8	3
O=C(Nc1cccc(Cl)c1)N1CCCC1	14*	5	-3	6	0	-2
Cc1ccc(N=Nc2c(N)n[nH]c2N)cc1	-8	2	0	6	nt	nt
CC(C)c1nc(C#N)c(NN)o1	14*	-21	-8	-3	-7	-9
O=c1ccc(-c2ccc(S(=O)(=O)N3CCCCC3)o2)n[nH]1	14*	-14	-18	6	-1	0
O=C(OCC(=O)N1CCCc2ccccc21)c1cccc(C(F)(F)F)c1	15*	-4	3	3	3	4
Nc1nnc(CCCCCCCCCCc2nnc(N)s2)s1	-6	-12	-3	0	nt	nt
C#CCNc1ccc([N+](=O)[O-])cc1	19*	6	-10	-1	14	2
CSc1ccc(OCC(=O)Nc2ccc(N3CCOCC3)c(Cl)c2)cc1	-1	1	9	0	nt	nt
Cc1cc(C(=O)NNc2c(Cl)cccc2Cl)n(C(C)(C)C)n1	-3	-2	9	1	nt	nt
Nc1cc(N2CCCCC2)c([N+](=O)[O-])cc1Cl	14*	2	3	-10	-5	-11
O=[N+]([O-])c1cccc2[nH]c(CNc3nc(N4CCOCC4)nc4c3ncn4-c3ccsc3)nc12	2	nt	nt	-2	nt	nt
CCc1ccc(C(C)NC(=O)/C(C#N)=C\c2cn[nH]c2-c2ccccc2)cc1 (stereo unspecified)	14*	3	14	5	12	9
COC(=O)C(C(C)C)N(Cc1cc(OC)cc(OC)c1)S(=O)(=O)CCl (stereo unspecified)	15*	-21	8	1	0	-4
CCOC(=O)N1CCN(Cc2nc(-c3ccc(Cl)cc3)no2)CC1	15*	-2	10	-1	6	-10
Cc1cc2ncc(S(=O)(=O)c3ccccc3)c(N)n2n1	5	-7	-1	0	nt	nt
C#CC1(O)C2C=C(OC)C(=O)C1C(c1ccccc1)C2C (stereo unspecified)	4	nt	nt	2	nt	nt
COc1ccc(NS(=O)(=O)c2ccc3c(c2)NC(=O)C(C)S3)cc1 (stereo unspecified)	14*	6	-4	-9	-2	-7
CN(C)S(=O)(=O)N1CCC(Oc2ccc(C(=O)N3C[C@@H]4CCC[C@H]3C4)cc2)CC1	14*	-2	-12	9	4	-3
CC[C@@H](CCCCCC#N)CCC(=O)N(c1ccccc1)c1ccccc1	10	nt	nt	-1	nt	nt
N/C(=N\OC(=O)Cc1ccc(-c2ccccc2)cc1)c1cccc([N+](=O)[O-])c1	14*	10	4	5	8	5

Source: PubChem BioAssay
